Reference: ChEMBL document CHEMBL1137744, “Parallel synthesis, molecular modelling and further structure-activity relationship studies of new acylthiocarbamates as potent non-nucleoside HIV-1 reverse transcriptase inhibitors” (Eur J Med Chem, 2009)
Calls of active or inactive are those of the source. The rule behind the calls is not given here.

Experiments:
[1] = system: Human immunodeficiency virus 1; assay: Antiviral activity against HIV1 3B infected in human MT4 cells assessed as inhibition of virus-induced cytopathogenicity by MTT assay; assay type: functional, organism-based; conditions: Human immunodeficiency virus 1, 3B
Method in brief: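 MT-4 cells infected with HIV-1 and read by MTT viability. EC50 is the concentration giving 50% protection of cells from virus-induced cytopathogenicity. Values are means of three separate experiments, with variation among triplicate samples under 10%.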

[2] = Cytotoxicity against human MT4 cells by MTT assay; assay type: cell-based
Method in brief: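 Uninfected (mock-infected) MT-4 cells were exposed to compound and viability was read by MTT. CC50 is the concentration cutting viability by 50%. Values are means of three separate experiments, with triplicate samples varying by less than 10%.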

[3] = Selectivity index, ratio of CC50 for human MT4 cells to EC50 for HIV1 3B; assay type: toxicity, cell-based; conditions: read-out: Ratio CC50/EC50
Method in brief: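 Computed as CC50/EC50. Both come from MTT readings in MT-4 cells: CC50 is 50% viability loss in mock-infected cells, and EC50 is 50% protection from HIV-1-induced cytopathogenicity. Each is the mean of three experiments.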

[4] = system: Human immunodeficiency virus 1; assay: Antiviral activity against HIV1 3B expressing reverse transcriptase Y181C mutant infected in human MT4 cells assessed as inhibition of virus-induced cytopathogenicity by MTT assay; assay type: functional, organism-based; conditions: Human immunodeficiency virus 1, 3B
Method in brief: (§1)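 MT-4 cells infected with HIV-1 carrying the Y181C RT mutation, alongside wild-type virus. EC50 is the concentration giving 50% protection from virus-induced cytopathogenicity, read by MTT. Values are means of three separate experiments run in triplicate. The ratio is EC50(Y181C)/EC50(wt).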

[5] = system: Human immunodeficiency virus 1; assay: Ratio of EC50 for HIV1 3B expressing reverse transcriptase Y181C mutant to EC50 for HIV1 3B; assay type: functional; method in brief: as §1
[6] = system: Human immunodeficiency virus 1; assay: Antiviral activity against HIV1 3B expressing reverse transcriptase K103N/Y181C double mutant infected in human MT4 cells assessed as inhibition of virus-induced cytopathogenicity by MTT assay; assay type: functional, organism-based

Row | SMILES | EC50 [1] [µM] | CC50 [2] [µM] | selectivity ratio [3] | EC50 [4] [µM] | Ratio EC50 [5] | Activity [6]
1 | Cc1ccc2c(c1)C(=O)N(CCOC(=S)N(C(=O)c1cccnc1Cl)c1ccc(Cl)cc1)C2=O | 0.06 | 49 | 817 | 6.7 | 112 | inactive
2 | O=C1c2ccccc2C(=O)N1CCOC(=S)N(C(=O)c1ccc(F)c(F)c1)c1ccc(Cl)cc1 | 0.008 | 52 | 6500 | 56 | 7000 | inactive
3 | Cc1cc(C(=O)N(C(=S)OCCN2C(=O)c3ccccc3C2=O)c2ccc(Cl)cc2)ccc1Br | 0.007 | 18 | 2570 | 10.9 | 1557 | inactive
4 | Cc1cc(C(=O)N(C(=S)OCCN2C(=O)c3ccccc3C2=O)c2ccc(Cl)cc2)c(C)o1 | 0.02 | 40 | 2000 | 7.5 | 375 | inactive
5 | O=C1c2ccccc2C(=O)N1CCOC(=S)N(C(=O)c1ccc(Cl)c([N+](=O)[O-])c1)c1ccc(Cl)cc1 | 0.02 | 48 | 2400 | 9 | 450 | inactive
6 | O=C1c2ccccc2C(=O)N1CCOC(=S)N(C(=O)c1ccc2ccccc2c1)c1ccc(Cl)cc1 | 0.02 | 37 | 1850 | 11 | 550 | inactive
7 | O=C1c2ccccc2C(=O)N1CCOC(=S)N(C(=O)c1cc2ccccc2s1)c1ccc(Cl)cc1 | 0.2 | 56 | 280 | 12 | 60 | inactive
8 | Cc1cccc2c1C(=O)N(CCOC(=S)N(C(=O)c1cccc([N+](=O)[O-])c1)c1ccc(Cl)cc1)C2=O | 0.03 | 44 | 1470 | 4.2 | 140 | inactive
9 | O=C1c2ccccc2C(=O)N1CCOC(=S)N(C(=O)c1ccc(F)cc1F)c1ccc(Cl)cc1 | 0.01 | 52 | 5200 | 5.4 | 540 | inactive
10 | O=C1c2ccccc2C(=O)N1CCOC(=S)N(C(=O)c1cccc(F)c1F)c1ccc(Cl)cc1 | 0.008 | 58 | 7250 | 6 | 750 | inactive
11 | Cc1ccc(C(=O)N(C(=S)OCCN2C(=O)c3ccccc3C2=O)c2ccc(Cl)cc2)cc1 | 0.05 | > 100 | > 2000 | 8.5 | 170 | inactive
12 | O=C1c2ccccc2C(=O)N1CCOC(=S)N(C(=O)c1cc(Cl)cc(Cl)c1)c1ccc(Cl)cc1 | 0.008 | 32 | 4000 | 8.2 | 1025 | inactive
13 | Cc1cccc(C(=O)N(C(=S)OCCN2C(=O)c3ccccc3C2=O)c2ccc(Cl)cc2)c1 | 0.01 | 58 | 5800 | 6 | 600 | inactive
14 | O=C1c2ccccc2C(=O)N1CCOC(=S)N(C(=O)c1cc(F)ccc1F)c1ccc(Cl)cc1 | 0.02 | 54 | 2700 | 5.7 | 285 | inactive
15 | CC(COC(=S)N(C(=O)c1cccc([N+](=O)[O-])c1)c1ccc(Cl)cc1)N1C(=O)c2ccccc2C1=O (racemic) | 0.05 | 77 | 1540 | 5 | 100 | inactive
